What was measured:
Type in all cases: cell-based
[1] = target: Interferon-induced, double-stranded RNA-activated protein kinase (Homo sapiens) (UniProt P19525); test: Inhibition of PKR Lys2 labeling site in human A-375 cells at 5 uM by KiNativ Profiling analysis relative to control
[2] = target: Serine/threonine-protein kinase 38 (Homo sapiens) (UniProt Q15208); test: Inhibition of NDR1 Lys1 labeling site in human A-375 cells at 5 uM by KiNativ Profiling analysis relative to control
[3] = target: Calcium/calmodulin-dependent protein kinase type 1 (Homo sapiens) (UniProt Q14012); test: Inhibition of CAMK1 alpha Lys1 labeling site in human A-375 cells at 0.5 uM by KiNativ Profiling analysis relative to control
Chain of Calcium/calmodulin-dependent protein kinase type 1 (Homo sapiens) (Q14012 whole entry, looked up): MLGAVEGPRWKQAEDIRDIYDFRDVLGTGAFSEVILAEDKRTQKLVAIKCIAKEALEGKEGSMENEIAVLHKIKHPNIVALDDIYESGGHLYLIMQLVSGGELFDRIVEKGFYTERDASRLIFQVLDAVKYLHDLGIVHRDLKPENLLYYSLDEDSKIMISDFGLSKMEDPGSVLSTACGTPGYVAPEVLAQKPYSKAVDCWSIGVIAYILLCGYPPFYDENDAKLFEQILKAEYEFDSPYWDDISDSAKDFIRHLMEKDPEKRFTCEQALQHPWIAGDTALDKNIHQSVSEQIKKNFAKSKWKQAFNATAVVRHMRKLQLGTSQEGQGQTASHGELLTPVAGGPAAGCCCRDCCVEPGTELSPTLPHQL
Outline: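 Intact A375 melanoma cells were treated with compound at 5 or 0.5 μM, then lysed. Lysate kinases were labeled with a lysine-reactive ATP or ADP-biotin probe (KiNativ). Inhibition is read as protection of each kinase labeling site from probe labeling.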

[4] = target: T1, Serine/threonine-protein kinase Nek9 (Homo sapiens) (UniProt Q8TD19); test: Inhibition of NEK9 Lys1 labeling site harbouring TEDDSLVVWKEVDLTR in human A-375 cells at 0.5 uM by KiNativ Profiling analysis relative to control
T1 sequence (whole entry): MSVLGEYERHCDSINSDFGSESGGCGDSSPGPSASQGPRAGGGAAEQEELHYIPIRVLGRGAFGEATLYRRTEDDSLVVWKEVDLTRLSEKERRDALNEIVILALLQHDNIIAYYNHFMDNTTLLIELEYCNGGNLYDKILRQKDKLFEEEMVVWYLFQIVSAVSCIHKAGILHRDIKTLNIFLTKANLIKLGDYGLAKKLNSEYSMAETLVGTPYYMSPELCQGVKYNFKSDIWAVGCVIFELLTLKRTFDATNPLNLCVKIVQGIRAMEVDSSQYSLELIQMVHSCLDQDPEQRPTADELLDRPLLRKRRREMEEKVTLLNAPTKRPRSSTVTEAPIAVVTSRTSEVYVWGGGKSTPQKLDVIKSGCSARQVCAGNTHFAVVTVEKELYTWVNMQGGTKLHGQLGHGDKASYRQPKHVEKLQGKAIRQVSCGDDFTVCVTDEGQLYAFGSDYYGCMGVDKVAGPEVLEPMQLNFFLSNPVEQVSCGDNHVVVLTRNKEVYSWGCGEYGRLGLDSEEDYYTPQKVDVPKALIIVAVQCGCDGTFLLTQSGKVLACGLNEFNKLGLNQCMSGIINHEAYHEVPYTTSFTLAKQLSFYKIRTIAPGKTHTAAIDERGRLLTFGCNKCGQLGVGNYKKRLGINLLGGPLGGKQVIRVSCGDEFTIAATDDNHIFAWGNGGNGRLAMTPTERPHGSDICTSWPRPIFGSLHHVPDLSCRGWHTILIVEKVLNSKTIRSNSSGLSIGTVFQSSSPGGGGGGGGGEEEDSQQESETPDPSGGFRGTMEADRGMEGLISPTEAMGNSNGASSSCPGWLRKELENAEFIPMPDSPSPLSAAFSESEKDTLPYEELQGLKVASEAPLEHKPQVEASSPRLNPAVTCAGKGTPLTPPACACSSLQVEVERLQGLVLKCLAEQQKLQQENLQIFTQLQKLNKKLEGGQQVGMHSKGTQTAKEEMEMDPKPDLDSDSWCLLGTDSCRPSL

[5] = target: Serine/threonine-protein kinase WNK1 (Homo sapiens) (UniProt Q9H4A3); test: Inhibition of Wnk1 Lys2 labeling site in human A-375 cells at 0.5 uM by KiNativ Profiling analysis relative to control
Chain of Serine/threonine-protein kinase WNK1 (Homo sapiens) (Q9H4A3 whole entry, looked up): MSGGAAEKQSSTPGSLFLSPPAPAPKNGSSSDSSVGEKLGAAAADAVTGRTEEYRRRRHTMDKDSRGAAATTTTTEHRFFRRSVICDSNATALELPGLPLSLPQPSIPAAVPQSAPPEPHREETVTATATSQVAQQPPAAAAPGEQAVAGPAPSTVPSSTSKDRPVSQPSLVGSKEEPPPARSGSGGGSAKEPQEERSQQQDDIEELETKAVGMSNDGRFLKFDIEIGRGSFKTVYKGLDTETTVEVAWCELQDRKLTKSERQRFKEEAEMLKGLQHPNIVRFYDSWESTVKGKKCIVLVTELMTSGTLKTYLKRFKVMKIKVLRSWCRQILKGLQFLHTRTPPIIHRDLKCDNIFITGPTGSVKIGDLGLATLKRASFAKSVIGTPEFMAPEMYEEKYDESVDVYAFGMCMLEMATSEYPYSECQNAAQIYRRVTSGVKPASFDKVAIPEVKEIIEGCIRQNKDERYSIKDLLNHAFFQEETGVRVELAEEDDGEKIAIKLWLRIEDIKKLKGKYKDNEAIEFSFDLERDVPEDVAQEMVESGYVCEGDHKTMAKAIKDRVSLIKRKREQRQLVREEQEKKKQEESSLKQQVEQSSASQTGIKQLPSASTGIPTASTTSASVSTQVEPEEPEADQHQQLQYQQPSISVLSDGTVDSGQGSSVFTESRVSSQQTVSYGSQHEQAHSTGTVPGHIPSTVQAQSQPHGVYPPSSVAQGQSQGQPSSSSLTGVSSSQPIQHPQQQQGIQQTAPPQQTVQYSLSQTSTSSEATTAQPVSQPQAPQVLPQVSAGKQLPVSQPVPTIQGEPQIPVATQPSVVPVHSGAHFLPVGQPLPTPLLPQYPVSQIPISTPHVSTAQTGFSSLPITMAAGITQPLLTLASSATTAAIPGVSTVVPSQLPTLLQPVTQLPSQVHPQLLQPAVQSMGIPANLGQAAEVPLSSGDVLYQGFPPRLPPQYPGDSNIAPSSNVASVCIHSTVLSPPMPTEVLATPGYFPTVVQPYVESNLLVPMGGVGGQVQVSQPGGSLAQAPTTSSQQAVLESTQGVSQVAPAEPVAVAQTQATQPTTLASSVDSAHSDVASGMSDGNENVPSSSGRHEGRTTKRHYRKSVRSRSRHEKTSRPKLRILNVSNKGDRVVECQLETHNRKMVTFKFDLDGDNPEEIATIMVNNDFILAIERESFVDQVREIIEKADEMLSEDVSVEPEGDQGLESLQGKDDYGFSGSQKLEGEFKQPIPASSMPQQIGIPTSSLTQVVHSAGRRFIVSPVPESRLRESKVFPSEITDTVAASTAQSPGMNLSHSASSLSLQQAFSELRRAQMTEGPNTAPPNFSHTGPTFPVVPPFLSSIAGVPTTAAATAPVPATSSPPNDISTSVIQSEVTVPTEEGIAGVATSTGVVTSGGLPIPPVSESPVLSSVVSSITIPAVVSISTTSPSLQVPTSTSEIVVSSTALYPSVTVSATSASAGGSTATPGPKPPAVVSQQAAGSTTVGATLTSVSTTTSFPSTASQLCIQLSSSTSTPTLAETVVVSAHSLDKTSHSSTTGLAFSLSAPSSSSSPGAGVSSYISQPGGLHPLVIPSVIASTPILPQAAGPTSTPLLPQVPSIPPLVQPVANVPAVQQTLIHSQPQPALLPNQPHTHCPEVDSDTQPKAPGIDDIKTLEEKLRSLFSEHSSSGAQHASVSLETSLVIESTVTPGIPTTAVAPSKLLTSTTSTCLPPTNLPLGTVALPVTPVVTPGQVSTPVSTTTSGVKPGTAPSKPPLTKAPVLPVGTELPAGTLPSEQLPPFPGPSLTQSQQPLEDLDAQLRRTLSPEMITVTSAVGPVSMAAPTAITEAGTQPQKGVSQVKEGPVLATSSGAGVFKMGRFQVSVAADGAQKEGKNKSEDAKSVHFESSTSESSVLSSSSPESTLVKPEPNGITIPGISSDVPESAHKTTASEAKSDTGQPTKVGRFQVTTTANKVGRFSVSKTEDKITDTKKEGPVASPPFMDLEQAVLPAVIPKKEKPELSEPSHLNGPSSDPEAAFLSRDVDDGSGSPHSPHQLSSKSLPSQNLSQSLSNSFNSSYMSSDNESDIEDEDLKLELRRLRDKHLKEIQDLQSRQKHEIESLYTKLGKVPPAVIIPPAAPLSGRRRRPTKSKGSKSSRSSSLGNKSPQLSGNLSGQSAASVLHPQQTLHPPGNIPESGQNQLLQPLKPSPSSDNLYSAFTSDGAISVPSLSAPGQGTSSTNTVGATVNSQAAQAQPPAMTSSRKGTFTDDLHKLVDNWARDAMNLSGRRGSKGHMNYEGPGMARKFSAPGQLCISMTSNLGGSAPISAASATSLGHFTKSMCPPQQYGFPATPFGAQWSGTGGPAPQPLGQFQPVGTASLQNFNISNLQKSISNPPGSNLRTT

[6] = target: T2, Serine/threonine-protein kinase Nek8 (Homo sapiens) (UniProt Q86SG6); test: Inhibition of NEK8 Lys2 labeling site in human A-375 cells at 0.05 uM by KiNativ Profiling analysis relative to control
T2 sequence (whole entry): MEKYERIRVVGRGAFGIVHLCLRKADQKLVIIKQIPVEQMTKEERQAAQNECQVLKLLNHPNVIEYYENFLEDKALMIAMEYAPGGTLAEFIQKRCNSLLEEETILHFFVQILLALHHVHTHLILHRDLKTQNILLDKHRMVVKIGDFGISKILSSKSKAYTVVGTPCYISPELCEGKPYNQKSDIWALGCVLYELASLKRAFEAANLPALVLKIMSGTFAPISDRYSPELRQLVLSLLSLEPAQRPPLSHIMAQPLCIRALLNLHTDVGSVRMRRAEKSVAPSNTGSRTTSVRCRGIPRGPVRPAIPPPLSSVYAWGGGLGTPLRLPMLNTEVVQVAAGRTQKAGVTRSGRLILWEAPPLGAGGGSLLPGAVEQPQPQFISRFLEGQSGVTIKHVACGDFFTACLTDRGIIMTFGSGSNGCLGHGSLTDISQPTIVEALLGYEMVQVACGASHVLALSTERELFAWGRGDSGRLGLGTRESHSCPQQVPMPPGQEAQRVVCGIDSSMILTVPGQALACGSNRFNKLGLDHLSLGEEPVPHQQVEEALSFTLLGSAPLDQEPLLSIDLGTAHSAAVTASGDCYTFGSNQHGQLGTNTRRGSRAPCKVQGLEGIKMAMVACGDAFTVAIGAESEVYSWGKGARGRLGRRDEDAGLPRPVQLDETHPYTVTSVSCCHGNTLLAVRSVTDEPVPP

[7] = target: Cyclin-dependent kinase 17 (Homo sapiens) (UniProt Q00537); test: Inhibition of PCTAIRE2 Lys2 labeling site in human A-375 cells at 0.5 uM by KiNativ Profiling analysis relative to control
Chain of Cyclin-dependent kinase 17 (Homo sapiens) (Q00537 whole entry, looked up): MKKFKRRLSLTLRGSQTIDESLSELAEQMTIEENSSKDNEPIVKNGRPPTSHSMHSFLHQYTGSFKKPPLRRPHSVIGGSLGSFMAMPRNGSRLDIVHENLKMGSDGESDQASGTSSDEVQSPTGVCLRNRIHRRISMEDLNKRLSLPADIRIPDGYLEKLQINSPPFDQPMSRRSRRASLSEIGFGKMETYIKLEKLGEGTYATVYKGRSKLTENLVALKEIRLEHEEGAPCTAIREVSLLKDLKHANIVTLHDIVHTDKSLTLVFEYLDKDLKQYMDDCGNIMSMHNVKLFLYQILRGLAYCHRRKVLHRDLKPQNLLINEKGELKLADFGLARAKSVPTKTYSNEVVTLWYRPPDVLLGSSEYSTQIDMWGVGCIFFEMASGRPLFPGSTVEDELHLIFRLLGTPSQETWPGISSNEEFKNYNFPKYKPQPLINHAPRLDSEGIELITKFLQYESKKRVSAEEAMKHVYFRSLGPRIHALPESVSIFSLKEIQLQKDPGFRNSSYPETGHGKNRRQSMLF

[8] = target: T3, Scaffold protein ILK (Homo sapiens) (UniProt Q13418); test: Inhibition of ILK Lys1 labeling site in human A-375 cells at 0.5 uM by KiNativ Profiling analysis relative to control
T3 sequence (whole entry): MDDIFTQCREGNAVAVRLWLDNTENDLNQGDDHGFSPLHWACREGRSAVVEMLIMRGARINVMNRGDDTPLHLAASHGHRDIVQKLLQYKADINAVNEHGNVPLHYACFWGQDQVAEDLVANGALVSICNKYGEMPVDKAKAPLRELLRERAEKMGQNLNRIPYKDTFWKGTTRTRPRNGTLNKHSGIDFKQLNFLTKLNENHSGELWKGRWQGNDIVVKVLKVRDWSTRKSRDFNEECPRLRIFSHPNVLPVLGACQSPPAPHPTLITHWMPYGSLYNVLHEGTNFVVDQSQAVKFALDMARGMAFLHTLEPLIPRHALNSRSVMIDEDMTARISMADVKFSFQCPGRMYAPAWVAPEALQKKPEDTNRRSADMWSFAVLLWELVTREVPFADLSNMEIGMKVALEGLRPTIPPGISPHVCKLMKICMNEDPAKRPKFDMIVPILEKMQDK

[9] = target: Protein kinase C beta type (Homo sapiens) (UniProt P05771); test: Inhibition of PKCb Lys2 labeling site in human A-375 cells at 5 uM by KiNativ Profiling analysis relative to control
Chain of Protein kinase C beta type (Homo sapiens) (P05771 2-671 limits assumed): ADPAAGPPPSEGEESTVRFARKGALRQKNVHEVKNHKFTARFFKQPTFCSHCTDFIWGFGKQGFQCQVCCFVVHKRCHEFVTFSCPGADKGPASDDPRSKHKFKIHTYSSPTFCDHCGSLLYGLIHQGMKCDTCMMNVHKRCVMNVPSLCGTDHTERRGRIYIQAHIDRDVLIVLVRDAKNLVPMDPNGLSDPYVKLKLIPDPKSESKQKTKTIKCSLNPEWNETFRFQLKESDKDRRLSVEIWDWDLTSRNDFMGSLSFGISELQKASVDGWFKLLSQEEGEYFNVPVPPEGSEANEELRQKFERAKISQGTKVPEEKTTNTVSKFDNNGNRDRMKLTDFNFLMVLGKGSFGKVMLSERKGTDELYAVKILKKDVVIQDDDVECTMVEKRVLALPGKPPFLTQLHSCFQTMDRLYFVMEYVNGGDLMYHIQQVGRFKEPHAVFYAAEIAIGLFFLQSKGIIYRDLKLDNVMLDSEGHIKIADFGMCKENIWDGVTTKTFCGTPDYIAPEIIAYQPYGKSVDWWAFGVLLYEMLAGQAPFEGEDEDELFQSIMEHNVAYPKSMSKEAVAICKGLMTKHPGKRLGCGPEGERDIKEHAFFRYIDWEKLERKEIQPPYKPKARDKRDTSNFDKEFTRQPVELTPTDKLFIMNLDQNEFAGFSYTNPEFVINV

[10] = target: Glycogen synthase kinase-3 alpha (Homo sapiens) (UniProt P49840); test: Inhibition of GSK3A Lys2 labeling site in human A-375 cells at 5 uM by KiNativ Profiling analysis relative to control

Chain of Interferon-induced, double-stranded RNA-activated protein kinase (Homo sapiens) (P19525 whole entry): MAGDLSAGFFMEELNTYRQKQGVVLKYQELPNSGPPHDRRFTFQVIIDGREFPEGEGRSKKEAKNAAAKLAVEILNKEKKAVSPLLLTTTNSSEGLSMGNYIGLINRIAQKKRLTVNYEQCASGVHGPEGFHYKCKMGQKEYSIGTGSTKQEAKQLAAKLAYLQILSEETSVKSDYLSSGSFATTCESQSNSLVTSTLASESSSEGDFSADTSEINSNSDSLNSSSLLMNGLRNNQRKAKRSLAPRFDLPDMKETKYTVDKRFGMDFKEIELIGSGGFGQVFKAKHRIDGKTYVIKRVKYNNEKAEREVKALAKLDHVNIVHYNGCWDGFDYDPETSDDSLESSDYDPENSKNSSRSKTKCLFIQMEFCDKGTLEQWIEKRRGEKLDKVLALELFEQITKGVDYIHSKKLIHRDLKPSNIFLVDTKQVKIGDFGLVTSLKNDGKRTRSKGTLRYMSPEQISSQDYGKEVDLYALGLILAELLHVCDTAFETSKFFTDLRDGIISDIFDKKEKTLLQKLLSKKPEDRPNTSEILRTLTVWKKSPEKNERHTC
Chain of Serine/threonine-protein kinase 38 (Homo sapiens) (Q15208 2-465 limits assumed): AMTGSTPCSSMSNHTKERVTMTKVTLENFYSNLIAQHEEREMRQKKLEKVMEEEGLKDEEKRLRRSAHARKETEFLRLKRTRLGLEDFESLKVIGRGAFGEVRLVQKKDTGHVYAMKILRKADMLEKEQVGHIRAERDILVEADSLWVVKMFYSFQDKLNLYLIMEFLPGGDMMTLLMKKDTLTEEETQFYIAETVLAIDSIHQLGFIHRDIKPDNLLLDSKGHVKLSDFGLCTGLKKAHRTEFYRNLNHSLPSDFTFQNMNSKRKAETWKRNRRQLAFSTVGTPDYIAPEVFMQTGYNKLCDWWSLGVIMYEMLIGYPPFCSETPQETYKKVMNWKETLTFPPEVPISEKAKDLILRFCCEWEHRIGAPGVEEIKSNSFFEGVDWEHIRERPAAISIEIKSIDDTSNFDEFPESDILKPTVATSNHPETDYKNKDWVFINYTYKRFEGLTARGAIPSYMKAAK

SMILES	inhibition [1] [%]	inhibition [2] [%]	inhibition [3] [%]	inhibition [4] [%]	inhibition [5] [%]	inhibition [6] [%]	inhibition [7] [%]	inhibition [8] [%]	inhibition [9] [%]	inhibition [10] [%]
CCN1CCN(Cc2ccc(NC(=O)c3ccc(C)c(Oc4ccnc5[nH]ccc45)c3)cc2C(F)(F)F)CC1	2.1	-0.8	69.7	-1.5	-3	-1.6	54.6	4.9	51	33.7
CCN1CCN(Cc2ccc(NC(=O)c3ccc(C)c(/C=C/c4cnc5[nH]ccc5c4OC)c3)cc2C(F)(F)F)CC1	-6.7	3.3	37	-5	7.9	-9.3	29.6	-1.2	50.2	31.7
